From PMC4038446 (Bioorganic & medicinal chemistry letters, 2012)

These compounds were tested against T1, AKR1C3 (Homo sapiens, UniProt P42330) (assay: primary inhibition assay). Details: 10 µM compound, 1-acenaphthenol, NAD+, pH 9.0.
T1 sequence (P42330 1-323): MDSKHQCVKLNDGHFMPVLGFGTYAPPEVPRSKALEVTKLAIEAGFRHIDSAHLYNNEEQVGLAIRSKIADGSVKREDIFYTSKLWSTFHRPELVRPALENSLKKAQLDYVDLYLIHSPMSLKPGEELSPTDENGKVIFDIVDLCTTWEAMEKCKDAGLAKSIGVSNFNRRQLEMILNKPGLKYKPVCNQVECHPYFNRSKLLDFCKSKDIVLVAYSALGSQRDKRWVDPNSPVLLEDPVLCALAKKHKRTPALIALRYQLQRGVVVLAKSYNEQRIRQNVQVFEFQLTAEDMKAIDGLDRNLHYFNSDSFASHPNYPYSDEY
Assay type: biochemical
How it was run: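 Recombinant enzyme oxidises 1-acenaphthenol with 2.3 mM NAD+. Medium is 100 mM phosphate pH 9.0, 0.005% Triton X-114, 5% DMSO. […] Test compound is at 10 µM. NADH increase is read at 340 nm, and initial velocities are compared with compound-free controls. Values are the mean of two independent experiments.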

| SMILES | AKR1C3 inhibition (%) |
| --- | --- |
| O=C(Nc1ccc(Br)cc1C(=O)O)c1ccc(F)c([N+](=O)[O-])c1 [Compound 8] | no AKR1C3 isoform inhibition was observed |
| CCOc1cccc(C(=O)Nc2ccc(Br)cc2C(=O)O)c1 [Compound 14] | almost completely lost |
| CCCCOc1cccc(C(=O)Nc2ccc(Br)cc2C(=O)O)c1 [Compound 15] | almost completely lost |
